Values after ≈ are worked out from the molar mass of the structure shown.
Legend:
Assay type in all cases: functional
Acinetobacter baumannii [1] = experiment: Antibacterial activity against multidrug-resistant Acinetobacter baumannii BM4666 by antimicrobial susceptibility assay
Outline: (§1)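 MICs measured by Etest on Mueller-Hinton agar. Disk diffusion on the same medium was used for susceptibility screening. Strains were grown at 37°C in brain heart infusion broth or agar. Mutants were picked from antibiotic gradient plates, taking colonies growing above the normal MIC. Those resistant to several drug classes by diffusion were kept.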

Acinetobacter baumannii [2] = experiment: Antibacterial activity against Acinetobacter baumannii BM4587 by antimicrobial susceptibility assay; outline: as §1
Acinetobacter baumannii [3] = experiment: Antibacterial activity against multidrug-resistant Acinetobacter baumannii BM4675 by antimicrobial susceptibility assay; outline: as §1
Acinetobacter baumannii [4] = experiment: Antibacterial activity against Acinetobacter baumannii BM4467 by antimicrobial susceptibility assay; outline: as §1
Acinetobacter baumannii [5] = experiment: Antibacterial activity against multidrug-resistant Acinetobacter baumannii BM4676 by antimicrobial susceptibility assay; outline: as §1
Acinetobacter baumannii [6] = experiment: Antibacterial activity against multidrug-resistant Acinetobacter baumannii AYE by antimicrobial susceptibility assay; outline: as §1
Acinetobacter baumannii [7] = experiment: Antibacterial activity against Acinetobacter baumannii CIP70-10 by antimicrobial susceptibility assay; outline: as §1
Acinetobacter baumannii [8] = experiment: Antibacterial activity against multidrug-resistant Acinetobacter baumannii BM4668 by antimicrobial susceptibility assay; outline: as §1
Acinetobacter baumannii [9] = experiment: Antibacterial activity against Acinetobacter baumannii BM4454 by antimicrobial susceptibility assay; outline: as §1
Acinetobacter baumannii [10] = experiment: Antibacterial activity against multidrug-resistant Acinetobacter baumannii BM4665 by antimicrobial susceptibility assay; outline: as §1

| Compound | MIC (Acinetobacter baumannii [1]) | MIC (Acinetobacter baumannii [2]) | MIC (Acinetobacter baumannii [3]) | MIC (Acinetobacter baumannii [4]) | MIC (Acinetobacter baumannii [5]) | MIC (Acinetobacter baumannii [6]) | MIC (Acinetobacter baumannii [7]) | MIC (Acinetobacter baumannii [8]) | MIC (Acinetobacter baumannii [9]) | MIC (Acinetobacter baumannii [10]) |
| --- | --- | --- | --- | --- | --- | --- | --- | --- | --- | --- |
| NCC[C@H](O)C(=O)N[C@@H]1C[C@H](N)[C@@H](O[C@H]2O[C@H](CN)[C@@H](O)[C@H](O)[C@H]2O)[C@H](O)[C@H]1O[C@H]1O[C@H](CO)[C@@H](O)[C@H](N)[C@H]1O [AMIKACIN] | 6 µg/mL (≈ 10.2 µM) | 4 µg/mL (≈ 6.83 µM) | 96 µg/mL (≈ 164 µM) | 4 µg/mL (≈ 6.83 µM) | > 256 µg/mL | 96 µg/mL (≈ 164 µM) | 6 µg/mL (≈ 10.2 µM) | 8 µg/mL (≈ 13.7 µM) | 8 µg/mL (≈ 13.7 µM) | 64 µg/mL (≈ 109 µM) |
| C[C@H]1[C@H](NC(=O)/C(=N\OC(C)(C)C(=O)O)c2csc(N)n2)C(=O)N1S(=O)(=O)O [AZTREONAM] | 32 µg/mL (≈ 73.5 µM) | 12 µg/mL (≈ 27.6 µM) | 32 µg/mL (≈ 73.5 µM) | 32 µg/mL (≈ 73.5 µM) | 32 µg/mL (≈ 73.5 µM) | > 256 µg/mL | 48 µg/mL (≈ 110 µM) | 48 µg/mL (≈ 110 µM) | 16 µg/mL (≈ 36.7 µM) | 6 µg/mL (≈ 13.8 µM) |
| CO/N=C(\C(=O)N[C@@H]1C(=O)N2C(C(=O)[O-])=C(C[N+]3(C)CCCC3)CS[C@H]12)c1csc(N)n1 [CEFEPIME] | 2 µg/mL (≈ 4.16 µM) | 0.75 µg/mL (≈ 1.56 µM) | 8 µg/mL (≈ 16.6 µM) | 1.5 µg/mL (≈ 3.12 µM) | 32 µg/mL (≈ 66.6 µM) | > 256 µg/mL | 1.5 µg/mL (≈ 3.12 µM) | 3 µg/mL (≈ 6.24 µM) | 3 µg/mL (≈ 6.24 µM) | 8 µg/mL (≈ 16.6 µM) |
| CO/N=C(\C(=O)N[C@@H]1C(=O)N2C(C(=O)O)=C(COC(C)=O)CS[C@H]12)c1csc(N)n1 [CEFOTAXIME] | 6 µg/mL (≈ 13.2 µM) | 3 µg/mL (≈ 6.59 µM) | > 256 µg/mL | 4 µg/mL (≈ 8.78 µM) | 32 µg/mL (≈ 70.3 µM) | > 256 µg/mL | 12 µg/mL (≈ 26.3 µM) | 8 µg/mL (≈ 17.6 µM) | 4 µg/mL (≈ 8.78 µM) | 4 µg/mL (≈ 8.78 µM) |
| CC(C)(O/N=C(\C(=O)N[C@@H]1C(=O)N2C(C(=O)[O-])=C(C[n+]3ccccc3)CS[C@H]12)c1csc(N)n1)C(=O)O [CEFTAZIDIME] | 12 µg/mL (≈ 22 µM) | 4 µg/mL (≈ 7.32 µM) | > 256 µg/mL | 8 µg/mL (≈ 14.6 µM) | > 256 µg/mL | > 256 µg/mL | 6 µg/mL (≈ 11 µM) | 16 µg/mL (≈ 29.3 µM) | 6 µg/mL (≈ 11 µM) | 3 µg/mL (≈ 5.49 µM) |
| O=C(N[C@H](CO)[C@H](O)c1ccc([N+](=O)[O-])cc1)C(Cl)Cl [CHLORAMPHENICOL] | > 256 µg/mL | 96 µg/mL (≈ 297 µM) | > 256 µg/mL | 96 µg/mL (≈ 297 µM) | 128 µg/mL (≈ 396 µM) | > 256 µg/mL | 48 µg/mL (≈ 149 µM) | > 256 µg/mL | > 256 µg/mL | > 256 µg/mL |
| O=C(O)c1cn(C2CC2)c2cc(N3CCNCC3)c(F)cc2c1=O [CIPROFLOXACIN] | 0.38 µg/mL (≈ 1.15 µM) | 0.094 µg/mL (≈ 0.284 µM) | > 32 µg/mL | 0.125 µg/mL (≈ 0.377 µM) | 24 µg/mL (≈ 72.4 µM) | > 32 µg/mL | 0.125 µg/mL (≈ 0.377 µM) | 0.38 µg/mL (≈ 1.15 µM) | > 32 µg/mL | 0.5 µg/mL (≈ 1.51 µM) |
| C[C@@H](O)[C@H]1C(=O)N2C(C(=O)O)=C(SCCNC=N)C[C@H]12 [IMIPENEM ANHYDROUS] | 0.19 µg/mL (≈ 0.635 µM) | 0.19 µg/mL (≈ 0.635 µM) | 2 µg/mL (≈ 6.68 µM) | 0.25 µg/mL (≈ 0.835 µM) | > 32 µg/mL | 1 µg/mL (≈ 3.34 µM) | 0.25 µg/mL (≈ 0.835 µM) | 0.25 µg/mL (≈ 0.835 µM) | 0.25 µg/mL (≈ 0.835 µM) | 0.5 µg/mL (≈ 1.67 µM) |
| CN(C)c1ccc(O)c2c1C[C@H]1C[C@H]3[C@H](N(C)C)C(O)=C(C(N)=O)C(=O)[C@@]3(O)C(O)=C1C2=O [MINOCYCLINE] | 0.19 µg/mL (≈ 0.415 µM) | 0.064 µg/mL (≈ 0.14 µM) | 8 µg/mL (≈ 17.5 µM) | 0.064 µg/mL (≈ 0.14 µM) | 1 µg/mL (≈ 2.19 µM) | 0.5 µg/mL (≈ 1.09 µM) | 0.047 µg/mL (≈ 0.103 µM) | 0.125 µg/mL (≈ 0.273 µM) | 0.75 µg/mL (≈ 1.64 µM) | 0.125 µg/mL (≈ 0.273 µM) |
| CCN[C@@H]1C[C@H](N)[C@@H](O[C@H]2OC(CN)=CC[C@H]2N)[C@H](O)[C@H]1O[C@H]1OC[C@](C)(O)[C@H](NC)[C@H]1O [NETILMICIN] | 1.5 µg/mL (≈ 3.15 µM) | 1.5 µg/mL (≈ 3.15 µM) | 32 µg/mL (≈ 67.3 µM) | 2 µg/mL (≈ 4.21 µM) | 12 µg/mL (≈ 25.2 µM) | 48 µg/mL (≈ 101 µM) | 2 µg/mL (≈ 4.21 µM) | 2 µg/mL (≈ 4.21 µM) | 16 µg/mL (≈ 33.6 µM) | 64 µg/mL (≈ 135 µM) |
| CCn1cc(C(=O)O)c(=O)c2cc(F)c(N3CCNCC3)cc21 [NORFLOXACIN] | 4 µg/mL (≈ 12.5 µM) | 1.5 µg/mL (≈ 4.7 µM) | > 256 µg/mL | 1.5 µg/mL (≈ 4.7 µM) | 192 µg/mL (≈ 601 µM) | > 256 µg/mL | 2 µg/mL (≈ 6.26 µM) | 4 µg/mL (≈ 12.5 µM) | > 256 µg/mL | 12 µg/mL (≈ 37.6 µM) |
| CO[C@H]1/C=C/O[C@@]2(C)Oc3c(C)c(O)c4c(O)c(c(/C=N/N5CCN(C)CC5)c(O)c4c3C2=O)NC(=O)/C(C)=C\C=C\[C@H](C)[C@H](O)[C@@H](C)[C@@H](O)[C@@H](C)[C@H](OC(C)=O)[C@@H]1C [RIFAMPIN] | 3 µg/mL (≈ 3.65 µM) | 1.5 µg/mL (≈ 1.82 µM) | > 32 µg/mL | 2 µg/mL (≈ 2.43 µM) | 2 µg/mL (≈ 2.43 µM) | 16 µg/mL (≈ 19.4 µM) | 4 µg/mL (≈ 4.86 µM) | 3 µg/mL (≈ 3.65 µM) | 2 µg/mL (≈ 2.43 µM) | 1.5 µg/mL (≈ 1.82 µM) |
| CN(C)[C@@H]1C(O)=C(C(N)=O)C(=O)[C@@]2(O)C(O)=C3C(=O)c4c(O)cccc4[C@@](C)(O)[C@H]3C[C@@H]12 [TETRACYCLINE] | 8 µg/mL (≈ 18 µM) | 1.5 µg/mL (≈ 3.38 µM) | 32 µg/mL (≈ 72 µM) | 3 µg/mL (≈ 6.75 µM) | 12 µg/mL (≈ 27 µM) | 64 µg/mL (≈ 144 µM) | 1 µg/mL (≈ 2.25 µM) | 8 µg/mL (≈ 18 µM) | 32 µg/mL (≈ 72 µM) | 3 µg/mL (≈ 6.75 µM) |
| CC1(C)S[C@@H]2[C@H](NC(=O)[C@H](C(=O)O)c3ccsc3)C(=O)N2[C@H]1C(=O)O [TICARCILLIN] | 16 µg/mL (≈ 41.6 µM) | 6 µg/mL (≈ 15.6 µM) | > 256 µg/mL | 12 µg/mL (≈ 31.2 µM) | > 256 µg/mL | > 256 µg/mL | 24 µg/mL (≈ 62.4 µM) | 24 µg/mL (≈ 62.4 µM) | 8 µg/mL (≈ 20.8 µM) | 2 µg/mL (≈ 5.2 µM) |
| CN(C)c1cc(NC(=O)CNC(C)(C)C)c(O)c2c1C[C@H]1C[C@H]3[C@H](N(C)C)C(O)=C(C(N)=O)C(=O)[C@@]3(O)C(O)=C1C2=O [TIGECYCLINE] | 0.38 µg/mL (≈ 0.649 µM) | 0.094 µg/mL (≈ 0.161 µM) | 1.5 µg/mL (≈ 2.56 µM) | 0.125 µg/mL (≈ 0.213 µM) | 1.5 µg/mL (≈ 2.56 µM) | 1.5 µg/mL (≈ 2.56 µM) | 0.125 µg/mL (≈ 0.213 µM) | 0.5 µg/mL (≈ 0.854 µM) | 3 µg/mL (≈ 5.12 µM) | 1.5 µg/mL (≈ 2.56 µM) |
| NC[C@H]1O[C@H](O[C@H]2[C@H](O)[C@@H](O[C@H]3O[C@H](CO)[C@@H](O)[C@H](N)[C@H]3O)[C@H](N)C[C@@H]2N)[C@H](N)C[C@@H]1O [TOBRAMYCIN] | 1 µg/mL (≈ 2.14 µM) | 0.75 µg/mL (≈ 1.6 µM) | 12 µg/mL (≈ 25.7 µM) | 1.5 µg/mL (≈ 3.21 µM) | 96 µg/mL (≈ 205 µM) | 64 µg/mL (≈ 137 µM) | 2 µg/mL (≈ 4.28 µM) | 2 µg/mL (≈ 4.28 µM) | 4 µg/mL (≈ 8.56 µM) | 16 µg/mL (≈ 34.2 µM) |
| GENTAMICIN | 1.5 µg/mL | 1 µg/mL | 24 µg/mL | 1.5 µg/mL | > 256 µg/mL | > 256 µg/mL | 1.5 µg/mL | 1.5 µg/mL | 6 µg/mL | 12 µg/mL |

— ChEMBL document CHEMBL1212768, “Screening and quantification of the expression of antibiotic resistance genes in Acinetobacter baumannii with a microarray” (2010)
